Drawing on publication PMC11888271 (bioRxiv, 2025), this text covers IC50 for three compounds.

Common to all, as to type: biochemical
One assay has as its target T1, caspase-1 (Homo sapiens, UniProt P29466).
T1 sequence (P29466 120-297 limits assumed): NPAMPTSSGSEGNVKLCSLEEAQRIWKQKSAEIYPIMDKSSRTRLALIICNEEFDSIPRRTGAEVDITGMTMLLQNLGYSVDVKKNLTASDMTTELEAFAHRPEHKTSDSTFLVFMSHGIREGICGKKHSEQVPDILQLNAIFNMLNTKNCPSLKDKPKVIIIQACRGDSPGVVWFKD
T1 sequence (P29466 317-404 limits assumed): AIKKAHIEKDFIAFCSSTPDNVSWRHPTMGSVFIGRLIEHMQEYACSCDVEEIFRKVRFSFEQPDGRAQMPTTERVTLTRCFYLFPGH
The experiment in a line: In vitro inhibition assay, caspase-1. In outline: (§1)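 Recombinant caspase at 0.25 activity units/µL in pH 7 PIPES buffer (100 mM NaCl, 10 mM DTT, 1 mM EDTA, 0.1% CHAPS, 10% sucrose). Saturating AMC substrate: Ac-WEHD 200 µM (caspase-1, -5) or 1000 µM (-4, -11); Ac-DEVD 100 µM (-3, -6, -7), or 25 µM for -3/-7 with a pan-caspase FMK inhibitor. Fluorescence read every 5 min. Background-subtracted linear rates normalised to no-inhibitor; three runs pooled and fitted to Y=100/(1+X/IC50).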

A further assay concerns the target T2, caspase-3 (Homo sapiens, UniProt P42574).
T2 sequence (P42574 29-175 limits assumed): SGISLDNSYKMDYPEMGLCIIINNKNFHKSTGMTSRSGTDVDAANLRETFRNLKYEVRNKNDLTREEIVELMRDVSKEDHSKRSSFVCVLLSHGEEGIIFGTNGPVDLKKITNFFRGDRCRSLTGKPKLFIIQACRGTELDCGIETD
T2 sequence (P42574 176-277 limits assumed): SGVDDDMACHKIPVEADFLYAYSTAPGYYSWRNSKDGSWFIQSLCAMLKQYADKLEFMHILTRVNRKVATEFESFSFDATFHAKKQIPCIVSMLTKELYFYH
The assay is described as follows: In vitro inhibition assay, caspase-3. In outline:
as §1

Another assay deals with T3, caspase-5 (Homo sapiens, UniProt P51878).
T3 sequence (P51878 137-327 limits assumed): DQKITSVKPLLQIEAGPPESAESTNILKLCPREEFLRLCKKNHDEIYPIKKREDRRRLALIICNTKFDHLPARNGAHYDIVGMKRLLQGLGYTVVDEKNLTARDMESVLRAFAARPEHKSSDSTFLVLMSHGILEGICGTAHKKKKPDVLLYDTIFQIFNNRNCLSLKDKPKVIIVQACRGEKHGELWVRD
T3 sequence (P51878 347-434 limits assumed): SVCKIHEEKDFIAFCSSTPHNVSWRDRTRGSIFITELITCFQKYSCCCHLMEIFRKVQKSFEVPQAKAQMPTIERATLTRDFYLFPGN
The experiment in a line: In vitro inhibition assay, caspase-5. Put shortly:
as §1

In the next assay the target is T4, caspase-6 (Homo sapiens, UniProt P55212).
T4 sequence (P55212 24-179 limits assumed): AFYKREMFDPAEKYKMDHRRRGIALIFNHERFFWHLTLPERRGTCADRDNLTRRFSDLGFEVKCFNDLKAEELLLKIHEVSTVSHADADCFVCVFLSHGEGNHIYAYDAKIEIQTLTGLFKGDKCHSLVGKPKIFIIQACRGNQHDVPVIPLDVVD
T4 sequence (P55212 194-293 limits assumed): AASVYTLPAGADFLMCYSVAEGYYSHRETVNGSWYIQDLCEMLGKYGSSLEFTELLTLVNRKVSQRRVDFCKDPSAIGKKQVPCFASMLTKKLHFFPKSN
The assay is described as follows: In vitro inhibition assay, caspase-6. Put shortly:
as §1

The next assay has as its target T5, caspase-7 (Homo sapiens, UniProt P55210).
T5 sequence (P55210 24-198 limits assumed): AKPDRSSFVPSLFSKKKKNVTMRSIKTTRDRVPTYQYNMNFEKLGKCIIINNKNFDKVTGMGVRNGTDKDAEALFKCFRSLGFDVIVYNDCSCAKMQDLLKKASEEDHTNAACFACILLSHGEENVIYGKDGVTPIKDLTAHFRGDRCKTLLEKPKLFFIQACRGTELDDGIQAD
T5 sequence (P55210 207-303 limits assumed): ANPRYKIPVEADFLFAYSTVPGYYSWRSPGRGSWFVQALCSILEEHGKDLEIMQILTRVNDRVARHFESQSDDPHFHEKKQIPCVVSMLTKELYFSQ
The assay is described as follows: In vitro inhibition assay, caspase-7. In outline: as §1

A further assay deals with caspase-8 (Homo sapiens, UniProt Q14790). The experiment in a line: In vitro inhibition assay, caspase-8. Particulars: IC50, caspase-8, 0.25 activity units/μL, 200 μM Ac-LEHD-AMC substrate.
In a further assay the target is T6, caspase-9 (Homo sapiens, UniProt P55211).
T6 sequence (P55211 1-315 limits assumed): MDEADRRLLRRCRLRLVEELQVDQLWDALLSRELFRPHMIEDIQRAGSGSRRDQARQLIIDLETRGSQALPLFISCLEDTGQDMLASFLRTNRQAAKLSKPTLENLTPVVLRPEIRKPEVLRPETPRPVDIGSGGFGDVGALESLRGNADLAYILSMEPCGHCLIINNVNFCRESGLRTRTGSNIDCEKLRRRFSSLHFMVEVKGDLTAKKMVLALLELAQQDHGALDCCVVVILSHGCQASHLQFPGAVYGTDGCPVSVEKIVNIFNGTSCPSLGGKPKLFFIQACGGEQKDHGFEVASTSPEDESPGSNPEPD
T6 sequence (P55211 331-416 limits assumed): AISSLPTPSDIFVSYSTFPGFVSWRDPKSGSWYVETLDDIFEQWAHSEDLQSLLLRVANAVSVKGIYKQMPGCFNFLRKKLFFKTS
The assay is described as follows: In vitro inhibition assay, caspase-9. Particulars: IC50, caspase-9 (different preparation), 1 activity unit/μL, 200 μM Ac-LEHD-AMC substrate.

A further assay has as its target T7, caspase-10 (Homo sapiens, UniProt Q92851).
T7 sequence (Q92851 220-415 limits assumed): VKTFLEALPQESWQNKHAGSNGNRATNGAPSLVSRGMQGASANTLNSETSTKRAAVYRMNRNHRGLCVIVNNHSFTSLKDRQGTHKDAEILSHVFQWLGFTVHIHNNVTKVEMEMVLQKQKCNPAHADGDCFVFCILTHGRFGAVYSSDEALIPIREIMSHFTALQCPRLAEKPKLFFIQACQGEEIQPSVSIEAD
T7 sequence (Q92851 416-521 limits assumed): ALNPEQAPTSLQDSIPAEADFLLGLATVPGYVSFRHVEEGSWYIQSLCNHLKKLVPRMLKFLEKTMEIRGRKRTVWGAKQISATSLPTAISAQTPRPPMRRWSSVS
The experiment in a line: In vitro inhibition assay, caspase-10. Particulars: IC50, caspase-10, 0.25 activity units/μL, 200 μM Ac-LEHD-AMC substrate.

Another assay addresses T8, caspase-4 (Homo sapiens, UniProt P49662).
T8 sequence (P49662 81-270 limits assumed): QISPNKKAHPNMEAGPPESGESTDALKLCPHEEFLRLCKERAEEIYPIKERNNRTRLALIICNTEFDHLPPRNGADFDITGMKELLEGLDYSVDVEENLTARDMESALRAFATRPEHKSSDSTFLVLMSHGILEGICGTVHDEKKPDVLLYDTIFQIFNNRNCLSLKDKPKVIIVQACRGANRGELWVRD
T8 sequence (P49662 290-377 limits assumed): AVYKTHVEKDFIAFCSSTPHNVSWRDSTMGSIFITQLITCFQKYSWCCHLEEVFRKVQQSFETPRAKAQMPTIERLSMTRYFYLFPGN
The experiment in a line: In vitro inhibition assay, caspase-4. In outline: as §1

The next assay has as its target T9, caspase-11 (Mus musculus, UniProt P70343).
T9 sequence (P70343 81-266 limits assumed): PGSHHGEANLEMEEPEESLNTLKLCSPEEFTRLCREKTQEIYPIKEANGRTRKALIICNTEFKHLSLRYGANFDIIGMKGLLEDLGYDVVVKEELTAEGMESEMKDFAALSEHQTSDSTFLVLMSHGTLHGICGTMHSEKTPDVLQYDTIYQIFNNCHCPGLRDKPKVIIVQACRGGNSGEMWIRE
T9 sequence (P70343 286-373 limits assumed): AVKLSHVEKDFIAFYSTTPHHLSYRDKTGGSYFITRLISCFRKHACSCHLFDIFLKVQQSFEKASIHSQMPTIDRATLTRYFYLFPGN
The assay is described as follows: In vitro inhibition assay, caspase-11. Put shortly:
as §1

Values joined by “and” are separate entries in the source; they are usually repeats but may differ in a detail not shown here. Identical values can stand only once. Peptide text beside a SMILES is read from it. * marks the point of attachment. Cbz = O=C(OCc1ccccc1)*; CH2F = FC*

Sequence of caspase-8 (Q14790 217-374 limits assumed): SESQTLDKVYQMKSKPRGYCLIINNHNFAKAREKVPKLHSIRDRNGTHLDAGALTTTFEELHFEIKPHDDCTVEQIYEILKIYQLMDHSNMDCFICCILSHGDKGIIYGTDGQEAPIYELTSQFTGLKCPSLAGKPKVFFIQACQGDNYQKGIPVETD
Sequence of caspase-8 (Q14790 385-479 limits assumed): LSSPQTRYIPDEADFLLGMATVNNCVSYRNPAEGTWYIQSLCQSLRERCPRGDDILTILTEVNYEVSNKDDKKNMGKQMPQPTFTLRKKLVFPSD

For the compound `CC[C@H](C)[C@H](NC(=O)OCc1ccccc1)C(=O)N[C@@H](CCC(=O)OC)C(=O)N[C@H](C(=O)N[C@@H](CC(=O)OC)C(=O)CF)[C@@H](C)O` [z-IETD-FMK] (Cbz-IE(OMe)TD(OMe)-CH2F), the IC50 against caspase-1 turned out to be 5.72 ± 0.47 µM; against caspase-3, 1.88 ± 0.26 µM; against caspase-5 it was 19.9 ± 1.19 µM; against caspase-6, 0.06 ± 0.04 µM; on caspase-7, 2.63 ± 0.54 µM; against caspase-8, 0.35 ± 0.1 µM. In addition, the 50% inhibitory concentration (IC50) is 3.7 µM and 3.65 µM against caspase-9; 5.76 ± 1.1 µM against caspase-10.
In the case of `CCO[C@@H]1OC(=O)C[C@@H]1NC(=O)[C@@H]1CCCN1C(=O)[C@@H](NC(=O)c1ccc(N)c(Cl)c1)C(C)(C)C` [VX-765, (S)-1-((S)-2-{[1-(4-amino-3-chloro-phenyl)-methanoyl]-amino}-3,3-dimethyl-butanoyl)-pyrrolidine-2-carboxylic acid ((2R,3S)-2-ethoxy-5-oxo-tetrahydro-furan-3-yl)-amide], the concentration for half-maximal inhibition (IC50) is 0.53 ± 0.09 µM on caspase-1; greater than 100 µM at caspase-3; 30.1 ± 2.67 µM against caspase-4; 19.5 ± 1.37 µM on caspase-5; greater than 100 µM at caspase-6; greater than 100 µM against caspase-7. Moreover, the concentration for half-maximal inhibition (IC50) is 1 µM and 1.02 µM against caspase-8; 4 µM and 4.01 µM at caspase-9; 42 µM and 42.3 µM against caspase-10; 81 ± 2.77 µM at caspase-11.
As to `COC(=O)CC[C@H](NC(=O)[C@H](CC(C)C)NC(=O)OCc1ccccc1)C(=O)N[C@@H](Cc1c[nH]cn1)C(=O)N[C@@H](CC(=O)OC)C(=O)CF` [z-LEHD-FMK] (Cbz-LE(OMe)HD(OMe)-CH2F), the IC50 against caspase-1 is 0.82 ± 0.13 µM; against caspase-3 it was 1.07 ± 0.18 µM; on caspase-5, 2.31 ± 0.31 µM; on caspase-6, 0.11 ± 0.06 µM; at caspase-7, 3.9 ± 0.29 µM; against caspase-8, 0.07 ± 0.01 µM. For the same compound, the half-inhibitory concentration (IC50) at caspase-9 is 1.5 µM and 1.58 µM; on caspase-10 it was 3.59 ± 1.27 µM.

Usually IC50 stands for the concentration that inhibits the measured activity by half. Low values mean inhibition by little substance, high ones a need for much substance.
